# PMI act: phosphomannose isomerase (human) activation; P34949; purified human PMI, coupled resazurin fluorescence, 20 min; hits give high values; 1 = vehicle control, 0 substrate-free wells; activation factor at 20 µM; 190,000 tested, 0.005% active; AID 1214;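 active means activation factor of 2 or more at 20 µM, relative to plate controls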
# Target sequence (P34949 whole entry, looked up): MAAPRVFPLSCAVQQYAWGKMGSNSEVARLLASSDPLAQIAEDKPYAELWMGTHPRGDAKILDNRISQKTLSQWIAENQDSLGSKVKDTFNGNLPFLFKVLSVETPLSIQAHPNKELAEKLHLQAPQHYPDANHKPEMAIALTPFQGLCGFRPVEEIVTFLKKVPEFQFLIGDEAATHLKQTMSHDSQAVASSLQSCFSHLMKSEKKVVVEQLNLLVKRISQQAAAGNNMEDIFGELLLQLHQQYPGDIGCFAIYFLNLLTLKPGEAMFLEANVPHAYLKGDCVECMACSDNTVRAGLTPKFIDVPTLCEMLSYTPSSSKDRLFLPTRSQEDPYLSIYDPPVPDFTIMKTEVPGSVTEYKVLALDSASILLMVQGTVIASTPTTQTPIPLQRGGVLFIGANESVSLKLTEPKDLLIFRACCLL
# PMI act hi M6P: PMI (human) activation, high substrate | coupled PMI enzyme assay, resazurin fluorescence, 20 min; hits give high values; 1 = untreated enzyme, 0 = substrate-free blank | activation factor at 20 µM | P34949 | 190,000 tested, 0.34% active;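 active means activation factor of 2 or more at 20 µM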
#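 Test system: human phosphomannose isomerase with PGI, G6PDH, diaphorase coupling enzymes / Doses: 20 µM compound, 1% DMSO / Times: enzyme reaction with compound 20 min at room temperature / Measured by: Diaphorase-driven resazurin-to-resorufin fluorescence, excitation 544, emission 590 nm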
# HCT116 bCat-KO: beta-catenin-lacking colon tumor cell growth suppression; HCT116 beta-catenin knockout viability, CellTiter-Glo, 60 h; hits give low values; viability, % at 10 µM; 140,000 tested, 1.5% active; AID 818;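 active means viability at or under a set limit, the compound median less 4 SD, cut at about 6% in these data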;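 further: 0% = Hyamine 1622 control at 20 µM and 100% = untreated cell control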
# L major viab: inhibitors of Leishmania major promastigote growth | inhibition, % at 10 µM | 200,000 tested, 9% active | AID 1063 | Leishmania major promastigotes, resazurin fluorescence viability; in the data active means inhibition above about 50%;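 further: promastigotes grown with compound for 44 hours at 28 °C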
# PTEN del growth: suppresses growth of cells with PTEN deletion | HCT116 PTEN-null viability, CellTiter-Glo, 60 h; hits give low values | AID 827 | viability, % at 10 µM | 140,000 tested, 1.2% active;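 active means viability at or below a set limit, 4 SD under the median of all tested compounds, cut at about 3.7% in these data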;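 further: PTEN knockout HCT116 line with beta catenin targeted HCT116 as companion control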
# Starred values were filed as active, the others as inactive; . = not tested or not shown. Rows were chosen to be rich in hits. Some 9.6% of all compounds tested hit in one or more screens of this group.
SMILES,PMI act,PMI act hi M6P,HCT116 bCat-KO,L major viab,PTEN del growth
Nn1c(SCC(=O)Nc2cccc(F)c2)nnc1C1CCCCC1,1.1,1,103.6,-4.8,102.2
Cc1noc(C)c1CN1C(=O)NC2(CCCCCCC2)C1=O,0.9,0.9,97.3,100.0*,97.9
Cc1nn(CC(=O)Nc2cccc(S(N)(=O)=O)c2)c(C)c1[N+](=O)[O-],1,1.1,97.5,63.4*,99.6
O=C1CCC(C(=O)OCC(=O)N2N=C3/C(=C/c4ccccc4)CCCC3C2c2ccccc2)N1 (configuration not stated),0.9,0.9,65.7,9.0,69.7
CC1=CC(C)C2(CO)COC(c3ccccc3O)C1C2C (configuration not stated),0.9,1,109.8,9.4,91.6
Cc1cc2nc(-c3ccc(SCc4ccccn4)nc3)[nH]c2cc1C,1,0.9,.,64.4*,.
Clc1ccc(OCCOCCN2CCCCC2)c(Br)c1,0.8,0.9,58.3,99.8*,52.9
Oc1ccc(Nc2nc3ccccc3nc2Nc2ccc(O)cc2)cc1,1.3,1.6,1.8*,92.2*,1.6*
COC(=O)c1cc(CNC(=O)c2cccc(Cl)c2)ccc1OC,0.9,1,104.2,6.8,97.2
CCc1nc2ccccc2n1Cc1ccc(F)cc1,1.3,1.2,.,0.3,.
Cc1ccc(N(C)C(=O)N2CCN(S(=O)(=O)c3ccc4ccccc4c3)CC2)cc1,0.9,0.9,32.0,18.2,35.9
O=C(Nc1cccnc1)c1ccc(C(=O)Nc2cccnc2)cc1,1,0.9,.,5.5,.
CC(=O)NNc1nc(-c2ccc(C)cc2)cs1,1.2,1.1,.,-3.3,.
N#CCCCn1c(-c2ccccc2)noc1=O,1.1,1,86.8,-7.5,102.5
O=C(/C=C(/c1ccc(Cl)cc1)n1cncn1)c1ccccc1,1.2,1.2,92.0,94.4*,92.0
CCOc1ccc(NC(=O)c2ccccc2NS(=O)(=O)c2ccc(F)cc2)c([N+](=O)[O-])c1,0.9,1,72.0,71.4*,70.9
CC12CCC(C/C1=N/NC(=O)Nc1ccccc1)C2(C)C (configuration not stated),0.9,0.9,.,95.0*,.
CCN(c1ccccc1)S(=O)(=O)c1ccc(Cl)c(C(=O)NCCc2ccc(OC)cc2)c1,0.9,0.9,89.4,88.8*,85.2
COc1n[nH]c(C(=O)Nc2cc(Cl)ccc2Cl)c1[N+](=O)[O-],1,1.1,.,88.7*,.
CCN(c1ccccc1)S(=O)(=O)c1ccc(C(=O)Nc2nnc(C3CC3)o2)cc1,1,1.2,.,94.0*,.
O=C(Cc1ccccc1Cl)N1CCN(c2ncccn2)CC1,1,1,.,-7.4,.
COC(=O)c1ccc(OC(=O)c2ccc(OC)cc2)c(OC)c1,0.9,0.9,.,-1.0,.
C=CCNC(=S)N/N=C/c1ccc(C(F)(F)F)cc1,0.9,1,.,-3.1,.
COc1ccc(Cl)cc1NC(=O)c1[nH]nc(OC)c1[N+](=O)[O-],1,1,.,53.4*,.
O=C(CCSc1nc2ccccc2s1)N/N=C/c1c(O)ccc2ccccc12,1,1.1,4.6*,58.1*,3.2*
SMILES,PMI act,PMI act hi M6P,HCT116 bCat-KO,L major viab,PTEN del growth
CC(C)CCN(C)C1CCN(S(=O)(=O)c2ccc(F)cc2)CC1,0.8,0.8,90.9,95.5*,101.5
Cc1sc(NC(=O)c2ccco2)c(C(c2ccc(F)cc2)N2CCN(C)CC2)c1C (configuration not stated),1,1,.,51.4*,.
CC(OC(=O)CCN1C(=O)c2cccc([N+](=O)[O-])c2C1=O)C(=O)Nc1cc(Cl)cc(Cl)c1 (configuration not stated),1.1,1,98.0,54.0*,91.6
c1ccc2c(c1)oc1c(NCC3CCCO3)ncnc12 (configuration not stated),1.2,1.2,98.3,1.1,101.8
O=C1N=C(N2CCc3ccccc3C2)S/C1=C\c1cccc(O)c1,0.9,1,81.9,2.0,73.7
COC(=O)CC1C(=O)NCCN1Cc1cn(-c2ccc(C)cc2)nc1-c1cccc(C)c1 (configuration not stated),0.9,0.5,.,31.4,.
O=C(C1CCCO1)N1CCN(C(=S)Nc2ccccc2)CC1 (configuration not stated),0.9,0.9,83.3,53.2*,92.5
S=C(NCCc1ccccc1)N1CCn2cccc2C1c1cccnc1 (configuration not stated),1,0.9,.,94.9*,.
Cc1ccccc1NC(=O)C1CCCN1/C=C/C(=O)C(F)(F)F (configuration not stated),1,1.1,89.3,-1.7,101.3
COc1ccc(Nc2nnc(SCC(=O)NC(=O)Nc3ccc4c(c3)OCCO4)s2)cc1,1,1,.,-6.8,.
O=C(/C=C/c1ccccc1)Nc1nnc(-c2ccco2)o1,0.9,1,.,65.1*,.
ClCc1csc(-c2ccccc2Cl)n1,1.4,1.3,.,2.8,.
COc1n[nH]c(C(=O)Nc2cc(F)ccc2C)c1[N+](=O)[O-],1.1,1.1,96.5,16.6,101.8
Cn1c(N)c(C(=O)CCl)c(=O)n(Cc2ccccc2)c1=O,1.2,1.2,36.2,62.5*,35.6
O=C(NNc1c(F)c(F)cc(F)c1F)c1cc2ccccc2oc1=O,1,0.8,.,-3.6,.
CCOCCCNC(=S)N1CCCN(c2nc3cc(C)ccc3cc2C#N)CC1,1.7,2.3*,.,35.2,.
CCSc1ncnc2c1sc1nc3c(cc12)COC(C)(C)C3,0.9,0.9,94.4,1.1,80.2
COc1ccc(-c2cc(CNC(=O)CCl)on2)cc1,1,1,11.2,66.3*,14.0
O=C1Nc2ccc(Br)cc2C1=Nc1ccc(-c2nnc3n2CCCCC3)cc1,0.8,0.8,88.6,74.2*,92.4
O=C(Cn1nnc(-c2ccccc2)n1)NNC(=O)c1ccco1,1,1,.,-4.7,.
O=C(Nc1cccc(-n2cnnn2)c1)c1ccco1,0.9,1,95.4,94.9*,92.4
COc1ccccc1NS(=O)(=O)c1cccc(NC(=O)c2nc3nc(C)cc(C)n3n2)c1,1,1,75.8,71.9*,68.8
CCC1CCCCN1C(=O)CSc1nnc(-c2cccs2)o1 (configuration not stated),0.9,0.9,96.2,-5.2,93.0
CCN(CC)C(=O)CN(c1ccc(Cl)cc1)S(=O)(=O)c1ccccc1,1,1.1,93.1,89.6*,86.8
CC(Sc1nnc(NC2CCCCC2)s1)C(=O)Nc1ccc2c(c1)C(=O)c1ccccc1C2=O (configuration not stated),1.1,1.1,65.2,66.5*,62.9

# Assay outcomes (PubChem BioAssay)
